Measured values from ChEMBL document CHEMBL1147181, “Glutamine vinyl ester proteasome inhibitors selective for trypsin-like (beta2) subunit” (Eur J Med Chem, 2007).

Assays:
[1] = Inhibition of trypsin-like activity of 20S proteasome in lymphoblastoid cells after 30 mins; assay type: cell-based, Homo sapiens
Procedure, shortened: (§1)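 Proteasome partially purified from lymphoblastoid cell lines, then affinity-purified (anti-α-subunit mAb) and dialyzed against 25 mM Tris-HCl pH 7.5; protein by BCA. Enzyme untreated or pretreated with 0.001–10 test compound, then incubated with subsite-specific fluorogenic substrate 30 min at 37 °C in activity buffer; fluorescence ex 360/em 465 nm. IC50 from fit of percent control vs concentration, Y=100/(1+(X/IC50))^A.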

[2] = Inhibition of chymotrypsin-like activity of 20S proteasome in lymphoblastoid cells after 30 mins; assay type: cell-based, Homo sapiens; procedure, shortened: as §1
[3] = species: Homo sapiens; test: Stability in human plasma after 6 hrs
[4] = Inhibition of peptidylglutamyl-peptide hydrolyzing-like activity of 20S proteasome in lymphoblastoid cells after 30 mins; assay type: cell-based, Homo sapiens; procedure, shortened: as §1

Q: Which IC50 [1] does the source give for CCOC(=O)/C=C/[C@H](CC(C)C)NC(=O)[C@H](CO)NC(=O)[C@@H](NC(=O)c1cccc(O)c1C)C(C)C here?
A: Its IC50 is 0.033 µM.

Q: What about the IC50 [2] of the same compound?
A: Its IC50 is greater than 10 µM.

Q: What about the half-life [3] of the same compound?
A: Its half-life is greater than 6 h.

Q: What about the IC50 [4] of the same compound?
A: Its IC50 is greater than 10 µM.

Q: For CCOC(=O)/C=C/[C@H](CCC(N)=O)NC(=O)[C@@H]1Cc2ccccc2CN1C(=O)[C@@H](NC(=O)c1cccc(O)c1C)C(C)C, which IC50 [1] is on record?
A: The IC50 was 2.34 µM.

Q: And the IC50 [2]?
A: Its IC50 is greater than 10 µM.

Q: What about the half-life [3] of the same compound?
A: The half-life was greater than 6 h.

Q: And the IC50 [4]?
A: Its IC50 is greater than 10 µM.

Q: What does the source list for CCOC(=O)/C=C/[C@H](CC(C)C)NC(=O)[C@@H]1Cc2ccccc2CN1C(=O)[C@H](CC(C)C)NC(=O)c1cccc(O)c1C?
A: IC50 [1]: > 10 µM; IC50 [2]: > 10 µM; half-life [3]: > 6 h; IC50 [4]: > 10 µM

Q: Which IC50 [1] does the source give for CCOC(=O)/C=C/[C@H](CCC(N)=O)NC(=O)[C@H](CC(C)C)NC(=O)[C@H](CC(C)C)NC(=O)c1cccc(O)c1C here?
A: Its IC50 is 0.145 µM.

Q: What about the IC50 [2] of the same compound?
A: Its IC50 is 8.41 µM.

Q: What about the half-life [3] of the same compound?
A: The half-life was greater than 6 h.

Q: What about the IC50 [4] of the same compound?
A: Its IC50 is greater than 10 µM.

Q: With CCOC(=O)/C=C/[C@H](CC(C)C)NC(=O)[C@H](CO)NC(=O)[C@@H]1Cc2ccccc2CN1C(=O)c1cccc(O)c1C as the compound, how does the IC50 [1] read?
A: Its IC50 is 0.098 µM.

Q: And the IC50 [2]?
A: The IC50 was 7.36 µM.

Q: And the half-life [3]?
A: The half-life was greater than 6 h.

Q: And the IC50 [4]?
A: Its IC50 is greater than 10 µM.

Q: Which IC50 [1] does the source give for CCOC(=O)/C=C/[C@H](CC(C)C)NC(=O)[C@@H]1Cc2ccccc2CN1C(=O)[C@@H](NC(=O)c1cccc(O)c1C)C(C)C here?
A: Its IC50 is 8.51 µM.

Q: And the IC50 [2]?
A: The IC50 was greater than 10 µM.

Q: And the half-life [3]?
A: Its half-life is greater than 6 h.

Q: What about the IC50 [4] of the same compound?
A: The IC50 was greater than 10 µM.

Q: With CCOC(=O)/C=C/[C@H](CCC(N)=O)NC(=O)[C@H](CO)NC(=O)[C@@H](NC(=O)c1cccc(O)c1C)C(C)C as the compound, how does the IC50 [1] read?
A: Its IC50 is 0.056 µM.

Q: What about the IC50 [2] of the same compound?
A: The IC50 was greater than 10 µM.

Q: And the half-life [3]?
A: The half-life was greater than 6 h.

Q: What about the IC50 [4] of the same compound?
A: Its IC50 is greater than 10 µM.

Q: For CCOC(=O)/C=C/[C@H](CCC(N)=O)NC(=O)[C@H](CO)NC(=O)[C@@H]1Cc2ccccc2CN1C(=O)c1cccc(O)c1C, which IC50 [1] is on record?
A: The IC50 was 0.349 µM.

Q: What about the IC50 [2] of the same compound?
A: The IC50 was greater than 10 µM.

Q: And the half-life [3]?
A: Its half-life is greater than 6 h.

Q: And the IC50 [4]?
A: The IC50 was greater than 10 µM.

Q: For CCOC(=O)/C=C/[C@H](CCC(N)=O)NC(=O)[C@@H]1Cc2ccccc2CN1C(=O)[C@H](CC(C)C)NC(=O)c1cccc(O)c1C, which IC50 [1] is on record?
A: The IC50 was 5.89 µM.

Q: What about the IC50 [2] of the same compound?
A: Its IC50 is greater than 10 µM.

Q: And the half-life [3]?
A: The half-life was greater than 6 h.

Q: And the IC50 [4]?
A: Its IC50 is greater than 10 µM.

Q: Which IC50 [1] does the source give for CCOC(=O)/C=C/[C@H](CC(C)C)NC(=O)[C@H](CC(C)C)NC(=O)[C@@H]1Cc2ccccc2CN1C(=O)c1cccc(O)c1C here?
A: The IC50 was 0.157 µM.

Q: What about the IC50 [2] of the same compound?
A: The IC50 was 6.89 µM.

Q: And the half-life [3]?
A: Its half-life is greater than 6 h.

Q: And the IC50 [4]?
A: Its IC50 is greater than 10 µM.

Q: For CCOC(=O)/C=C/[C@H](CCC(N)=O)NC(=O)[C@H](CC(C)C)NC(=O)[C@@H]1Cc2ccccc2CN1C(=O)c1cccc(O)c1C, which IC50 [1] is on record?
A: Its IC50 is 0.435 µM.

Q: And the IC50 [2]?
A: Its IC50 is greater than 10 µM.

Q: And the half-life [3]?
A: Its half-life is greater than 6 h.

Q: What about the IC50 [4] of the same compound?
A: The IC50 was greater than 10 µM.
